The subject of series [1] is Staphylococcus aureus. Put plainly: Antibacterial activity against methicillin-resistant Staphylococcus aureus 1094. The class given is functional.
The subject of series [2] is Enterococcus faecium. Put plainly: Antibacterial activity against vancomycin-resistant Enterococcus faecium B42762. The series is classed as functional.
Series [3] concerns Enterococcus faecalis. Description: Antibacterial activity against Enterococcus faecalis ATCC 29212. The series is classed as functional.
Another series has as its system Bacillus licheniformis. Description: Antibacterial activity against Bacillus licheniformis ATCC 14580. The series is classed as functional.
A further series deals with Bacillus thuringiensis. Description: Antibacterial activity against Bacillus thuringiensis ATCC 10792. The series is classed as functional.
The subject of series [4] is Enterococcus faecalis. Description: Antibacterial activity against vancomycin-resistant Enterococcus faecalis ATCC 51575. The class given is functional.
Series [5] has as its system Staphylococcus aureus. Put plainly: Antibacterial activity against methicillin-resistant Staphylococcus aureus 1234558336. The series is classed as functional.
Series [6] deals with Staphylococcus aureus. Put plainly: Antibacterial activity against methicillin-resistant Staphylococcus aureus 1234522733. The series is classed as functional.
A further series relates to Bacillus subtilis. Description: Antibacterial activity against Bacillus subtilis BD54. The series is classed as functional.
The test system of series [7] is Staphylococcus aureus. Put plainly: Antibacterial activity against Staphylococcus aureus ATCC 25923 by broth microdilution method. The series is classed as functional. In general terms: In broth dilution the organism is exposed to a series of concentrations in liquid medium.
The test system of series [8] is Staphylococcus aureus. Put plainly: Antibacterial activity against methicillin-resistant Staphylococcus aureus 1234543349. The series is classed as functional.
The subject of series [9] is Enterococcus faecium. Put plainly: Antibacterial activity against Enterococcus faecium ATCC 19434. The series is classed as functional.
For series [10], the system named is Staphylococcus aureus. Put plainly: Inhibition of Staphylococcus aureus ATCC 25923 single-strand DNA stimulated ATPase activity of replicative DnaB helicase at 50 uM by FRET assay.
The subject of series [11] is Enterococcus faecium. Description: Antibacterial activity against vancomycin-resistant Enterococcus faecium 1644. The series is classed as functional.
The target of the next series is T1, Replicative DNA helicase (Bacillus anthracis, UniProt A0A6L8Q2B7).
T1 sequence (A0A6L8Q2B7 whole entry): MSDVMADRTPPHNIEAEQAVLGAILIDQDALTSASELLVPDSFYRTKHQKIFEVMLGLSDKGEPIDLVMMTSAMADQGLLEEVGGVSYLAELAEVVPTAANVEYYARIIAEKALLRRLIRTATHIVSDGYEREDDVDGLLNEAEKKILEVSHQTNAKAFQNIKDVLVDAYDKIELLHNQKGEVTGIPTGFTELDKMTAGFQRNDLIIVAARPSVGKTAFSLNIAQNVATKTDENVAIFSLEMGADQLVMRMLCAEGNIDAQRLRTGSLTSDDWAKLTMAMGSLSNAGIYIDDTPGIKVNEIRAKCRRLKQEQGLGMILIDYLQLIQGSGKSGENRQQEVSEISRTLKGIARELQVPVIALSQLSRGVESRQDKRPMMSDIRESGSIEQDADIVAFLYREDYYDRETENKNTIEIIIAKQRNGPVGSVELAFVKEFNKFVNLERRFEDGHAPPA
Description: Inhibition of Bacillus anthracis Sterne 34F2 replicative DNA helicase-mediated ATP-dependent dissociation of Hel-5'FAM:Hel-3'BHQ by FRET assay. More on the design: species or system Bacillus anthracis str. Sterne. The method in brief:
(§1)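 Unwinding was read by FRET as helicase-driven, ATP-dependent dissociation of annealed Hel-5′FAM and Hel-3′BHQ oligonucleotides, one fluorescent and the other quencher-labelled. The replicative helicases were prepared as described earlier.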

Series [12] has as its system Staphylococcus aureus. Description: Antibacterial activity against methicillin-resistant Staphylococcus aureus 1234549404. The class given is functional.
Another series deals with HeLa. Put plainly: Cytotoxicity against human HeLa cells by MTS assay. The class given is cell-based.
Series [13] has as its system Enterococcus faecalis. Description: Antibacterial activity against vancomycin-resistant Enterococcus faecalis 51299. The class given is functional.
Series [14] relates to Bacillus anthracis. Put plainly: Antibacterial activity against Bacillus anthracis Sterne. The series is classed as functional.
For series [15], the system named is Staphylococcus aureus. Description: Antibacterial activity against Staphylococcus aureus ATCC 25923. The class given is functional.
In series [16] the test system is Enterococcus faecalis. Put plainly: Antibacterial activity against vancomycin-resistant Enterococcus faecalis 700802. The series is classed as functional.
In series [17] the test system is Enterococcus faecalis. Put plainly: Antibacterial activity against vancomycin-resistant Enterococcus faecalis F118. The class given is functional.
Series [18] deals with Bacillus anthracis. Put plainly: Antibacterial activity against Bacillus anthracis by broth microdilution method. The series is classed as functional.
Series [19] deals with Staphylococcus aureus. Put plainly: Antibacterial activity against methicillin-resistant Staphylococcus aureus 1234547263. The series is classed as functional.
Series [20] has as its system Staphylococcus aureus. Description: Antibacterial activity against methicillin-resistant Staphylococcus aureus 1234544081. The series is classed as functional.
The nature of series [21]: Inhibition of Staphylococcus aureus ATCC 25923 replicative DnaB helicase-mediated ATP-dependent dissociation of Hel-5'FAM:Hel-3'BHQ by FRET assay. The gist of the method:
as §1

The nature of series [22]: Selectivity index, ratio of CC50 for human HeLa cells to MIC for Bacillus anthracis. The class given is functional. The method in brief:
(§2)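 Selectivity index is HeLa CC50 (MTS assay) divided by the bacterial MIC.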

Series [23] concerns Staphylococcus aureus. Put plainly: Antibacterial activity against Staphylococcus aureus ATCC 25923 by broth microdilution method in presence of reserpine. The series is classed as functional.
Series [24] can be described thus: Selectivity index, ratio of CC50 for human HeLa cells to MIC for Staphylococcus aureus ATCC 25923 in presence of reserpine. The class given is functional.
Series [25] deals with Staphylococcus aureus. Description: Ratio of MIC for Staphylococcus aureus ATCC 25923 in presence of reserpine to MIC for Staphylococcus aureus ATCC 25923 in absence of reserpine. The series is classed as functional.
The nature of series [26]: Selectivity index, ratio of CC50 for human HeLa cells to MIC for Staphylococcus aureus ATCC 25923. The series is classed as functional. The method in brief: as §2
The subject of series [27] is Staphylococcus aureus. Description: Antibacterial activity against Staphylococcus aureus ATCC 25923 assessed as re-growth at MIC after 24 hrs. The class given is functional, organism-based. The gist of the method:
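At set times up to 24 h, aliquots were diluted and spread on inhibitor-free LB agar to count viable CFU.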

A short description of series [28]: Inhibition of Staphylococcus aureus ATCC 25923 replicative DnaB helicase using 0.1875 to 3 mM ATP as substrate assessed as DNA duplex strand-unwinding by FRET assay. The method in brief:
(§3)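 S. aureus helicase FRET unwinding assay run with varied DNA duplex or ATP concentrations, in triplicate. RFU/min slopes were normalized to the uninhibited control, and IC50 came from four-parameter nonlinear fits.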

A short description of series [29]: Inhibition of Staphylococcus aureus ATCC 25923 replicative DnaB helicase using 3.3 to 90 nM Hel-5'FAM:Hel-3'BHQ as substrate assessed as DNA duplex strand-unwinding by FRET assay. The method in brief: as §3

Structures are written as SMILES. In brackets after ≈: the same amount, converted by molar mass. Activity calls are given as the source filed them. The rule behind the calls is not given here.

For the compound `Cc1c(CCC(=O)O)c(=O)oc2c(C)c(OCc3ccc(-c4ccc(Cl)cc4)cc3)ccc12`, the MIC (usually the least concentration at which growth counts as inhibited) against Staphylococcus aureus [1] was found to be 2.1 µg/mL (≈ 4.54 µM); in the series on Enterococcus faecium [2], 9.4 µg/mL (≈ 20.3 µM); in the series on Enterococcus faecalis [3], 6.3 µg/mL (≈ 13.6 µM); against Bacillus licheniformis it was 0.098 µg/mL (≈ 0.212 µM); with Bacillus thuringiensis, 0.52 µg/mL (≈ 1.12 µM); against Enterococcus faecalis [4] it was 25 µg/mL (≈ 54 µM). Besides, the MIC against Staphylococcus aureus [5] is 1.04 µg/mL (≈ 2.25 µM); with Staphylococcus aureus [6] it was 0.78 µg/mL (≈ 1.68 µM); against Bacillus subtilis, 3.1 µg/mL (≈ 6.7 µM); in the series with Staphylococcus aureus [7] it was 1.25 µM (≈ 0.579 µg/mL); against Staphylococcus aureus [8], 1.56 µg/mL (≈ 3.37 µM); against Enterococcus faecium [9], 12.5 µg/mL (≈ 27 µM). In addition, the MIC against Enterococcus faecium [11] came out at 10.4 µg/mL (≈ 22.5 µM); with Staphylococcus aureus [12], 0.52 µg/mL (≈ 1.12 µM); with Enterococcus faecalis [13] it was 4.2 µg/mL (≈ 9.07 µM); in the series with Bacillus anthracis [14] it was 0.17 µg/mL (≈ 0.367 µM); against Staphylococcus aureus [15], 0.78 µg/mL (≈ 1.68 µM); in the series with Enterococcus faecalis [16], 16.7 µg/mL (≈ 36.1 µM). The MIC stood at 3.6 µg/mL (≈ 7.78 µM) in the series with Enterococcus faecalis [17], 0.625 µM (≈ 0.289 µg/mL) in the series with Bacillus anthracis [18], 0.65 µg/mL (≈ 1.4 µM) with Staphylococcus aureus [19] and 0.65 µg/mL (≈ 1.4 µM) against Staphylococcus aureus [20]. Also, the inhibition (as a rule, the change of the read-out against control, counted positive when it falls) with Staphylococcus aureus [10] came to 8%. In addition, the figures for the IC50 (against Replicative DNA helicase; in series [21]) were 1.5 µM and 1 µM, respectively. Further, the CC50 (in general, the concentration giving 50% cytotoxicity) with HeLa stood at 25 µM.
As for `Cc1c(CCC(=O)O)c(=O)oc2c(C)c(OCc3ccc(-c4ccc(C(F)(F)F)cc4)cc3)ccc12`, the results for the “Selectivity Index” value in series [22] and in series [24] were more than 25.4 and 3.2, respectively. The MIC in the series with Staphylococcus aureus [23] is 6.3 µM; in the series on Staphylococcus aureus [7] it was 50 µM (≈ 24.8 µg/mL); in the series on Bacillus anthracis [18], less than 0.8 µM. The IC50 (in general, the concentration that gives 50% inhibition) turned out to be 6.1 µM on Replicative DNA helicase and 3.3 µM in [21]. The CC50 in the series with HeLa turned out to be 20.3 µM. Besides, the Ratio in the series on Staphylococcus aureus [25] came to 8.
As for `CCc1c(OCc2ccc(-c3ccccc3)cc2)ccc2c(C)c(CCCC(=O)O)c(=O)oc12`, the “Selectivity Index” value in [22] is on record as 6.2; in series [26] it was 3.1. The figures for the MIC in the series with Staphylococcus aureus [23], against Staphylococcus aureus [7] and in the series with Bacillus anthracis [18] were more than 100 µM, more than 100 µM and 2.5 µM (≈ 1.14 µg/mL), respectively. In addition, the IC50 amounted to 5 µM against Replicative DNA helicase and 1.8 µM in series [21]. This compound also had a CC50 in the series on HeLa of 15.4 µM.
`Cc1c(CCC(=O)O)c(=O)oc2c(C)c(OCc3ccc(-c4ccccc4)cc3)ccc12`: the result in the series with Staphylococcus aureus [27] was Active. In addition, the MIC in the series on Staphylococcus aureus [1] was 12.5 µg/mL (≈ 29.2 µM); in the series with Enterococcus faecium [2], 14.6 µg/mL (≈ 34.1 µM); against Enterococcus faecalis [3] it was 5.2 µg/mL (≈ 12.1 µM); against Bacillus licheniformis, 0.39 µg/mL (≈ 0.91 µM); in the series with Bacillus thuringiensis, 0.65 µg/mL (≈ 1.52 µM); in the series with Enterococcus faecalis [4], more than 25 µg/mL. In addition, the MIC was 3.1 µg/mL (≈ 7.23 µM) with Staphylococcus aureus [5]; 2.6 µg/mL (≈ 6.07 µM) against Staphylococcus aureus [6]; 2.5 µM (≈ 1.07 µg/mL) with Staphylococcus aureus [7]; 4.2 µg/mL (≈ 9.8 µM) against Staphylococcus aureus [8]; 2.6 µg/mL (≈ 6.07 µM) in the series with Enterococcus faecium [9]; 2.1 µg/mL (≈ 4.9 µM) against Enterococcus faecium [11]. In addition, the MIC is 1.56 µg/mL (≈ 3.64 µM) with Staphylococcus aureus [12]; 18.8 µg/mL (≈ 43.9 µM) with Enterococcus faecalis [13]; 0.52 µg/mL (≈ 1.21 µM) with Bacillus anthracis [14]; 1.56 µg/mL (≈ 3.64 µM) against Staphylococcus aureus [15]; more than 25 µg/mL in the series with Enterococcus faecalis [16]; 16.7 µg/mL (≈ 39 µM) in the series with Enterococcus faecalis [17]. Besides, the figures for the minimum inhibitory concentration (MIC) against Bacillus anthracis [18], with Staphylococcus aureus [19] and in the series with Staphylococcus aureus [20] were 1.25 µM (≈ 0.536 µg/mL), 2.1 µg/mL (≈ 4.9 µM) and 1.56 µg/mL (≈ 3.64 µM), respectively. Also, the IC50 turned out to be 1.5 µM in series [28], 1.8 µM in [29], 3 µM against Replicative DNA helicase and 2 µM in series [21]. In addition, the inhibition with Staphylococcus aureus [10] amounted to 6%. This compound also showed a CC50 in the series on HeLa of 82 µM.
Take `Cc1c(CCC(=O)O)c(=O)oc2c(C)c(OCc3c4ccccc4cc4ccccc34)ccc12`: the “Selectivity Index” value was 3.3 in [22] and 0.4 in series [26]. Also, the MIC in the series with Staphylococcus aureus [23] worked out at 50 µM; against Staphylococcus aureus [7], 20 µM (≈ 9.05 µg/mL); with Bacillus anthracis [18], 2.5 µM (≈ 1.13 µg/mL). The 50% inhibitory concentration (IC50) against Replicative DNA helicase amounted to 7.2 µM; in series [21] it was 8.3 µM. Moreover, the CC50 with HeLa came out at 8.3 µM.

The values above are taken from ChEMBL document CHEMBL2177067 (J Med Chem, 2012).
